Reference: ChEMBL document CHEMBL1177712, “Synthesis and characterization of in vitro and in vivo profiles of hydroxybupropion analogues: aids to smoking cessation” (J Med Chem, 2010)
The source made the active and inactive calls.

How the values were obtained:
[1] = system: Mus musculus; assay: Smoke cessation activity in sc dosed ICR mouse assessed as inhibition of nicotine-induced hypothermia administered 15 mins before nicotine challenge measured after 30 mins of nicotine infusion; assay type: functional, organism-based
Outline: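 Male ICR mice (20–25 g) were pretreated with test drug or saline 15 min before nicotine at 2.5 mg/kg sc. Rectal temperature was taken before and 30 min after nicotine, and the change was calculated. Room temperature was 21–24 °C. AD₅₀ came from at least four doses, with at least 8 mice per dose.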

[2] = system: Mus musculus; assay: Toxicity in sc dosed ICR mouse assessed occurrence of sedation; assay type: organism-based; conditions: in vivo
[3] = system: Mus musculus; assay: Smoke cessation activity in sc dosed ICR mouse assessed as inhibition of nicotine-induced antinociception administered 15 mins before nicotine challenge measured after 5 mins of nicotine infusion by hotplate assay; assay type: functional, organism-based
Outline: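 Male ICR mice (20–25 g) were pretreated with saline or test drug 15 min before nicotine at 2.5 mg/kg sc. They were tested 5 min later on a 55 °C hot plate (40 s cutoff), and the result was expressed as %MPE. AD₅₀ came from at least four doses, with at least 8 mice per dose.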

[4] = system: Mus musculus; assay: Toxicity in sc dosed ICR mouse assessed occurrence of convulsion; assay type: organism-based; conditions: in vivo
[5] = target: T1, Neuronal acetylcholine receptor; alpha4/beta4 (Homo sapiens, UniProt P30926+P43681); assay: Agonist activity at alpha4beta4 nicotinic receptor in human SH-EP1 cells assessed as induction of radiolabeled Rb+ influx at 0.005 to 100 uM by liquid scintillation counting; assay type: functional, cell-based
Outline: (§1)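 Cells were labelled with ⁸⁶Rb⁺ for at least 4 h, then exposed for 5 min in efflux buffer (pH 7.4) to test ligand alone at ~5 nM to 100 μM. The lines were TE671/RD (muscle α1β1γδ), SH-SY5Y (α3β4*) and transfected SH-EP1-hα4β2 or -hα4β4. Efflux was Cerenkov-counted. Non-specific efflux was subtracted, and results were normalized to specific efflux from carbamylcholine (1 mM; 3 mM for SH-SY5Y).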

[6] = system: Mus musculus; assay: Smoke cessation activity in sc dosed ICR mouse assessed as inhibition of nicotine-induced antinociception administered 15 mins before nicotine challenge measured after 5 mins of nicotine infusion by tail-flick assay; assay type: functional, organism-based
Outline: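 Radiant-heat tail-flick latency was read 5 min later (10 s cutoff; baseline 2–4 s) and expressed as %MPE. AD₅₀ came from at least four doses, with at least 8 mice per dose.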

[7] = target: Neuronal acetylcholine receptor; alpha4/beta2 (Homo sapiens, UniProt P17787+P43681); assay: Agonist activity at alpha4beta2 nicotinic receptor in human SH-EP1 cells assessed as induction of radiolabeled Rb+ influx at 0.005 to 100 uM by liquid scintillation counting; assay type: functional, cell-based; outline: as §1
[8] = system: Mus musculus; assay: Smoke cessation activity in sc dosed ICR mouse assessed as inhibition of nicotine-induced increase in locomotor activity administered 15 mins before nicotine challenge measured after 5 mins of nicotine infusion; assay type: functional, organism-based
[9] = system: SH-EP1; assay: Selectivity ratio of IC50 for alpha4beta2 nicotinic receptor in human SH-EP1 cells to IC50 for IC50 for human NET; assay type: cell-based
[10] = target: Acetylcholine receptor; alpha1/beta1/delta/gamma (Homo sapiens, UniProt P02708+P07510+P11230+Q07001); assay: Antagonist activity at alpha-1-beta-1-gamma-delta nicotinic receptor in human TE671 cells assessed as inhibition varbamylcholine-induced radiolabeled Rb+ influx at by liquid scintillation counting; assay type: functional, cell-based, TE-671
Outline: (§2)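 ⁸⁶Rb⁺-loaded human cells were given a 5-min efflux with carbamylcholine at EC₈₀–EC₉₀ plus graded test ligand. Non-specific efflux, taken with 100 μM mecamylamine or buffer, was subtracted. IC₅₀ came from a Hill fit of three independent experiments, with SEM given as a multiplication factor.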

[11] = target: T1, Neuronal acetylcholine receptor; alpha4/beta4; assay: Antagonist activity at alpha4beta4 nicotinic receptor in human SH-EP1 cells assessed as inhibition varbamylcholine-induced radiolabeled Rb+ influx at by liquid scintillation counting; assay type: functional, cell-based; outline: as §2

T1 sequence (P30926 whole entry): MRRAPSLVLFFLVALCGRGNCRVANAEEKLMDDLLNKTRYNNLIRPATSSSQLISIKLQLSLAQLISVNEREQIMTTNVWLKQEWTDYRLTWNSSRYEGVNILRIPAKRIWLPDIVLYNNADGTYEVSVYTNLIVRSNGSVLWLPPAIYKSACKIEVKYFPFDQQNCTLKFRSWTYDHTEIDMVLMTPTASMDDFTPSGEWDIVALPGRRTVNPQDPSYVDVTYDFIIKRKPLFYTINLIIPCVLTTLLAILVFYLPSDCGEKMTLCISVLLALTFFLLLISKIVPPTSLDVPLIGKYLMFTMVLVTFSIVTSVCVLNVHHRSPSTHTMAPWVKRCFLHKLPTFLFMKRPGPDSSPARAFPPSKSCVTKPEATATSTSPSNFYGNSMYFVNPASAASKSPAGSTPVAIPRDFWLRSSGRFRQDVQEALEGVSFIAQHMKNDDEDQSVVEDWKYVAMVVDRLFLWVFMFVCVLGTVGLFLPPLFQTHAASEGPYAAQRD
T1 sequence (P43681 whole entry): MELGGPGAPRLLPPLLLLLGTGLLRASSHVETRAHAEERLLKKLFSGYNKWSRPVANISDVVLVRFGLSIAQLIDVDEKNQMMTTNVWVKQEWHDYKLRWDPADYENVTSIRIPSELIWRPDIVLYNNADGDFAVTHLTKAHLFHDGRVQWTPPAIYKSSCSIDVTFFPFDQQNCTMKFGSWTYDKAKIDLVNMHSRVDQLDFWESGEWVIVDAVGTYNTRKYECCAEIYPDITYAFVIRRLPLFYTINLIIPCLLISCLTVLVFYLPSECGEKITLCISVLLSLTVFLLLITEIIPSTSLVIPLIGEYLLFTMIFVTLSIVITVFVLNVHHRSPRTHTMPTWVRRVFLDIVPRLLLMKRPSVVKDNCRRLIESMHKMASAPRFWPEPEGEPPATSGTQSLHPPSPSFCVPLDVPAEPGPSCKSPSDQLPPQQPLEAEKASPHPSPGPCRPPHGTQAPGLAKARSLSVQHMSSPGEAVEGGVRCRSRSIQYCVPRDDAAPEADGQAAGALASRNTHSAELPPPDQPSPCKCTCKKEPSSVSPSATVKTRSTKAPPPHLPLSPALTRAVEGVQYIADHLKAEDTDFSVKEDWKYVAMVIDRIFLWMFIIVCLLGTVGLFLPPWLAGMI
Acetylcholine receptor; alpha1/beta1/delta/gamma, sequence (P02708 whole entry): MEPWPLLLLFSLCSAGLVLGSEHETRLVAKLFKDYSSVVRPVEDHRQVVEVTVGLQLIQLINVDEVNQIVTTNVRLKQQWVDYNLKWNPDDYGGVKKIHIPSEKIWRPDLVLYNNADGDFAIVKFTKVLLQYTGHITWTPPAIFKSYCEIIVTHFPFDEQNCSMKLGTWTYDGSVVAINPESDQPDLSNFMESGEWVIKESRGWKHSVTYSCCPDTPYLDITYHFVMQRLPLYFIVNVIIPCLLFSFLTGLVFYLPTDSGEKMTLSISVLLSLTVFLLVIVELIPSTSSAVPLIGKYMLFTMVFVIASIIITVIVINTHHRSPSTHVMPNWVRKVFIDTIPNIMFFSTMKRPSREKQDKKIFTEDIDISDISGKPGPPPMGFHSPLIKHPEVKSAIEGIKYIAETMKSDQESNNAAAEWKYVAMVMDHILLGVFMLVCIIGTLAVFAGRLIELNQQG
Acetylcholine receptor; alpha1/beta1/delta/gamma, sequence (P07510 whole entry): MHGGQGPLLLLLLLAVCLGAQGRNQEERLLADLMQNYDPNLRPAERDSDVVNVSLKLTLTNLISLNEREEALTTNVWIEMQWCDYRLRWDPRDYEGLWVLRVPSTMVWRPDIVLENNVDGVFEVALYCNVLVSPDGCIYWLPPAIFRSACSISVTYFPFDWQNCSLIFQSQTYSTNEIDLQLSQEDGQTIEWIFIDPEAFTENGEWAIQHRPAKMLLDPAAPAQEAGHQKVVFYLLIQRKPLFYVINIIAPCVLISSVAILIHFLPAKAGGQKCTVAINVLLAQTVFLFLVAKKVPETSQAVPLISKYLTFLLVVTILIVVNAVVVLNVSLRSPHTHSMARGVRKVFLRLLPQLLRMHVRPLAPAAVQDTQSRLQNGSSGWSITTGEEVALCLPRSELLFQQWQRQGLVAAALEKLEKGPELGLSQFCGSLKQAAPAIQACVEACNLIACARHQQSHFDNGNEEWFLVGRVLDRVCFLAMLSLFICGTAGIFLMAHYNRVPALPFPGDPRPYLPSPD
Acetylcholine receptor; alpha1/beta1/delta/gamma, sequence (P11230 whole entry): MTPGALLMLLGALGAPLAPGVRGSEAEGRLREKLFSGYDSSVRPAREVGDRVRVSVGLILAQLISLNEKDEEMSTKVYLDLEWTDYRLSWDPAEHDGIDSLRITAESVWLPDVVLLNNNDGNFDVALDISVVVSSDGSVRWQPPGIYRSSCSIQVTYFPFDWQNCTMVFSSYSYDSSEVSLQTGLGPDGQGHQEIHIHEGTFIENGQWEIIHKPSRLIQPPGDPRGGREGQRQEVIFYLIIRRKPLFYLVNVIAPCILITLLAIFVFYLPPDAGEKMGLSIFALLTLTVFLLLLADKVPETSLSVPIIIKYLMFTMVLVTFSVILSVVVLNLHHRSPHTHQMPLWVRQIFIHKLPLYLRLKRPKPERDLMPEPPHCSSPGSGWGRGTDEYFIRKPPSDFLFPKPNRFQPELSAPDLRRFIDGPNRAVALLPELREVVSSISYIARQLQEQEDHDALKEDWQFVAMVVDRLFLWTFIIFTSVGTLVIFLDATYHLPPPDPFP
Acetylcholine receptor; alpha1/beta1/delta/gamma, sequence (Q07001 whole entry): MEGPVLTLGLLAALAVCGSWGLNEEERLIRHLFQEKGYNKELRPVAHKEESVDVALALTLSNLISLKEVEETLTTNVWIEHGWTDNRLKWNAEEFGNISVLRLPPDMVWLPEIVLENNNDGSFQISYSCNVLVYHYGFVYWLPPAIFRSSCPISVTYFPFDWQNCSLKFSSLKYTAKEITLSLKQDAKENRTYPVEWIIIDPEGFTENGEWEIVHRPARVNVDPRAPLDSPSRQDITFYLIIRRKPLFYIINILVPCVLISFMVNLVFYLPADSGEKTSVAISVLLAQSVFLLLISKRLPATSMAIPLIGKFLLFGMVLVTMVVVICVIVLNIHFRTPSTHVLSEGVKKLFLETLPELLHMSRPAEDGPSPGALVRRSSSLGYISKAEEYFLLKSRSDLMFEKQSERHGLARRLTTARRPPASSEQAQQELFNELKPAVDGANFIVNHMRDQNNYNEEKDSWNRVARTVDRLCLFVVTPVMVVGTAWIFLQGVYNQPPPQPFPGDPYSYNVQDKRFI

SMILES | IC50 [1] [mg/kg] | Activity [2] | IC50 [3] [mg/kg] | Activity [4] | Activity [5] | IC50 [6] [mg/kg] | Activity [7] | IC50 [8] [mg/kg] | Ratio IC50 [9] | IC50 [10] [µM] | IC50 [11] [µM]
CC(NC(C)(C)C)C(=O)c1cccc(Cl)c1 (racemic) [BUPROPION] | 9.2 | Non-toxic | 15 | Non-toxic | – | – | – | – | – | – | –
C[C@@H]1NC(C)(C)CO[C@@]1(O)c1cccc([N+](=O)[O-])c1 | 4.7 | Non-toxic | > 15 | Non-toxic | inactive | 4.9 | inactive | > 15 | 4 | – | –
CC1NC(C)(C)COC1(O)c1ccccn1 (racemic) | – | Non-toxic | – | Non-toxic | inactive | – | inactive | – | – | > 100 | > 100
C[C@@H]1NC(C)(C)CO[C@@]1(O)c1ccccc1 | > 15 | Non-toxic | > 15 | Non-toxic | – | > 15 | – | > 15 | – | > 100 | –
Cc1ccc([C@]2(O)OCC(C)(C)N[C@H]2C)cc1 | > 15 | Non-toxic | > 15 | Non-toxic | inactive | 0.004 | inactive | > 15 | – | – | –
COc1ccc([C@]2(O)OCC(C)(C)N[C@H]2C)cc1 | > 15 | Non-toxic | > 15 | Non-toxic | inactive | 0.019 | inactive | > 15 | – | – | –
COc1cccc([C@]2(O)OCC(C)(C)N[C@H]2C)c1 | > 15 | Non-toxic | > 15 | Non-toxic | inactive | 5.85 | inactive | > 15 | 3.3 | – | > 100
C[C@@H]1NC(C)(C)CO[C@@]1(O)c1cc(F)cc(F)c1 | > 15 | Non-toxic | > 15 | Non-toxic | inactive | 0.0056 | inactive | > 15 | – | – | –
C[C@@H]1NC(C)(C)CO[C@@]1(O)c1cccc(Br)c1 | 1.7 | Non-toxic | 4.3 | Non-toxic | inactive | 0.16 | inactive | 2.6 | – | – | –
C[C@@H]1NC(C)(C)CO[C@@]1(O)c1ccc(F)c(F)c1 | > 15 | Non-toxic | > 15 | Non-toxic | inactive | 0.006 | inactive | > 15 | – | – | > 100
CC1NC(C)(C)COC1(O)c1cccnc1 (racemic) | – | Non-toxic | – | Non-toxic | inactive | – | inactive | – | – | > 100 | > 100
